Experiment [1] has as its system Rattus norvegicus. Nature of the experiment: Antihypertensive activity in spontaneous hypersensitive […] rat model assessed as duration of reduction of blood pressure at 5 to 10 mg/kg, po. The format is functional. Conditions: dose mg/kg 5-10. The method, boiled down: (§1)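 Spontaneously hypertensive rats (250-300 g), randomized into groups of 10. Compound suspended in 0.5% sodium carboxymethyl cellulose, oral dosing at 5 and 10 mg/kg; vehicle-only negative control and losartan 10 mg/kg positive control. Mean blood pressure recorded under sodium pentobarbital anesthesia (40 mg/kg, i.p.). Significance versus control at p < 0.05 or 0.01.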

Experiment [2] can be described thus: Displacement of [125I]-angiotensin 2 from angiotensin AT1 receptor in VSMC of Sprague-Dawley rat thoracic aorta after 60 mins by gamma-counting. The format is tissue-based. The method, boiled down: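 VSMCs explant-cultured from SD rat thoracic aorta (collagenase digestion, DMEM + 15% FBS), passages 3-7. Cells incubated with 0.1 nM 125I-angiotensin II plus compound (final 1e-6 to 1e-12 M), 60 min, 37°C. Nonspecific binding defined with 1 µM AII. Cells washed with PBS, lysed in 0.1 M NaOH, gamma-counted. IC50 from regression of displacement curves; Ki = IC50/(1+[L]/Kd).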
A general note: Loss of bound radioactivity is the signal in a displacement assay; it reports binding, not function.

Experiment [3] deals with Rattus norvegicus. In words: Antihypertensive activity in spontaneous hypersensitive […] rat model assessed as reduction of blood pressure at 5 mg/kg, po measured after 4 to 5 hrs. The format is functional. The method, boiled down: as §1
Experiment [4] deals with Rattus norvegicus. Nature of the experiment: Antihypertensive activity in spontaneous hypersensitive […] rat model assessed as reduction of blood pressure at 10 mg/kg, po measured after 4 to 5 hrs. The format is functional. The method, boiled down: as §1
In experiment [5] the test system is Rattus norvegicus. Nature of the experiment: Antihypertensive activity in renal hypersensitive Sprague-Dawley rat model assessed as reduction of blood pressure at 5 to 10 mg/kg, po measured for 1 to 24 hrs. The experiment is classed as functional, organism-based. The method, boiled down:
(§2)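 Renal hypertension induced in Sprague-Dawley rats (250-350 g) by complete ligation of the left renal artery under sodium pentobarbital (40 mg/kg); rats with SBP above 160 mmHg used. Groups of 10. Compound suspended in 0.5% sodium carboxymethyl cellulose and given orally at 5 and 10 mg/kg; vehicle control and losartan 10 mg/kg. Mean blood pressure measured under pentobarbital (40 mg/kg, i.p.) anesthesia.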

Experiment [6] deals with Rattus norvegicus. Nature of the experiment: Antihypertensive activity in renal hypersensitive Sprague-Dawley rat model assessed as reduction of blood pressure at 10 mg/kg, po measured for 1 to 24 hrs. The format is functional, organism-based. Set-up: dose 10 mg/kg. The method, boiled down: as §2
In experiment [7] the test system is Rattus norvegicus. In words: Antihypertensive activity in spontaneous hypersensitive […] rat model assessed as reduction of blood pressure at 10 mg/kg, po measured for 1 to 24 hrs. The format is functional. The method, boiled down:
as §1

Experiment [8] concerns Rattus norvegicus. In words: Antihypertensive activity in spontaneous hypersensitive […] rat model assessed as reduction of blood pressure at <5 to 10 mg/kg, po measured for 1 to 24 hrs. Also on record: dose 10 mg/kg. The format is functional, organism-based. The method, boiled down:
as §1

pIC50, pKi: −log10 of the molar value. Activity calls are given as the source filed them. No cut-off for these calls is given here.

For orientation: pIC50 means −log10 of the IC50, conventionally taken in molar units. High values mean a small IC50, low ones a large IC50. For orientation: pKi means the negative decadic logarithm of the Ki, by convention in mol/L. For the molecule `CCCCc1nc2cc([N+](=O)[O-])ccc2n1Cc1cccc2c1ccn2-c1ccccc1C(=O)O`, in the experiment with Rattus norvegicus [1], the Time is 24 h. For the same molecule, in experiment [2], the pIC50 is 8.99 and the pKi was 9.01. Also, the Activity in the experiment with Rattus norvegicus [3] came out at 30 mmHg. Also, the Activity in the experiment on Rattus norvegicus [4] was found to be 41 mmHg. Moreover, the result in the experiment with Rattus norvegicus [5] was Active.

Turning to `CCc1nc2cc([N+](=O)[O-])ccc2n1Cc1cccc2c1ccn2-c1ccccc1C(=O)O`, in the experiment on Rattus norvegicus [6], the outcome was Active. In experiment [2], this molecule had a pIC50 of 8.39 and a pKi of 8.52. Also, the Activity in the experiment on Rattus norvegicus [7] is 30 mmHg.

As for `CCCCc1nc(Cl)c(CO)n1Cc1ccc(-c2ccccc2-c2nnn[nH]2)cc1` [LOSARTAN], the outcome in the experiment with Rattus norvegicus [6] was Active. In experiment [2], this molecule showed a pIC50 of 8.45 and a pKi of 8.60. The Activity in the experiment on Rattus norvegicus [7] is 31 mmHg.

For the molecule `CCCCCc1nc2cc([N+](=O)[O-])ccc2n1Cc1cccc2c1ccn2-c1ccccc1C(=O)O`, the result in the experiment with Rattus norvegicus [8] was inactive. In experiment [2], the pIC50 was 7.80 and the negative-log Ki (pKi) was 7.87. The result in the experiment on Rattus norvegicus [5] was inactive.

Regarding `CCCCc1nc2cc([N+](=O)[O-])ccc2n1Cc1ccc2c(ccn2-c2ccccc2C(=O)O)c1`, the result with Rattus norvegicus [6] was Active. In experiment [2], the pIC50 was 8.29 and the pKi was 8.31. For the same molecule, in the experiment with Rattus norvegicus [7], the Activity was 32 mmHg.

As to `CCCc1nc2cc([N+](=O)[O-])ccc2n1Cc1cccc2c1ccn2-c1ccccc1C(=O)O`, the outcome in the experiment on Rattus norvegicus [8] and in the experiment with Rattus norvegicus [5] was inactive. This molecule had a pIC50 in experiment [2] of 8.27. The molecule further gave a pKi in experiment [2] of 8.37.

Consider `CCCc1nc2cc([N+](=O)[O-])ccc2n1Cc1ccc2c(ccn2-c2ccccc2C(=O)O)c1`, for which, in the experiment on Rattus norvegicus [6], the result was Active. Moreover, in experiment [2], the pIC50 is 8.48 and the pKi was 8.65. For the same molecule, in the experiment on Rattus norvegicus [7], the Activity was 28 mmHg.

The values above are taken from ChEMBL document CHEMBL3232799, “Design, synthesis and biological evaluation of new 5-nitro benzimidazole derivatives as AT1 antagonists with anti-hypertension activities” (Bioorg Med Chem, 2014).
